# What was measured:
# [1] = tested on: HEK293; experiment: Cytotoxicity against HEK293 cells overexpressing human ABCG2 after 72 hrs by CCK8 assay; assay type: ADME, cell-based; conditions: HEK293, 72 h
# Summary of the method: (§1)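 Cells seeded at 5000/well, allowed 24 h, then exposed to a concentration series for 72 h at 37 °C in DMSO vehicle (up to 0.5% v/v). HEK293 lines were read with CCK-8 and cancer lines with MTT. IC50 was taken from fitted dose-response curves over at least three independent experiments. Lines were kept drug-free for 7 days before assay.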
# [2] = biological target: T1, Broad substrate specificity ATP-binding cassette transporter ABCG2 (Homo sapiens, UniProt Q9UNQ0); experiment: Modulation of ABCG2 (unknown origin) expressed in High Five insect cell vesicle membrane assessed as stimulation of ATPase activity after 20 mins by colorimetric assay
# T1 sequence (Q9UNQ0 whole entry): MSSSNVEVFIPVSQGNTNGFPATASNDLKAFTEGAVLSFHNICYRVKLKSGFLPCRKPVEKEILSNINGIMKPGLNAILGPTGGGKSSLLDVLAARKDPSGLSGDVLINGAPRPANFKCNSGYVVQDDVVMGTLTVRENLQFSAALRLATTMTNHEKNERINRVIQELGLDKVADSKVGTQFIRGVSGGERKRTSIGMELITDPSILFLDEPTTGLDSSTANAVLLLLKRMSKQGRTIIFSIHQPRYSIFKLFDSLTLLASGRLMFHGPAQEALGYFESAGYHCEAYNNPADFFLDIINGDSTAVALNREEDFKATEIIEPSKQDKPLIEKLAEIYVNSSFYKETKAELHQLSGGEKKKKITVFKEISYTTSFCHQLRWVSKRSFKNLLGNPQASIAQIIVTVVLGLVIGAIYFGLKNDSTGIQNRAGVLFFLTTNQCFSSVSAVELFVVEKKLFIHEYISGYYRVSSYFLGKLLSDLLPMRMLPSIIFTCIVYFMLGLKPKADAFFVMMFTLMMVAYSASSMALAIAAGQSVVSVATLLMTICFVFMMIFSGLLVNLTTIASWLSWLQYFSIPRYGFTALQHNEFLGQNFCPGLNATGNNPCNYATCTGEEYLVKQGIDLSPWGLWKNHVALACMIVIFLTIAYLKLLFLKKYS
# Summary of the method: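 Membrane vesicles from ABCG2-expressing High Five cells were incubated with LCA (0–390 μM) at 37 °C for 20 min in 50 mM MES-Tris pH 6.8 with ouabain, DTT, NaN3, EGTA and KCl, ±0.3 mM vanadate. Liberated Pi was read by molybdate/ascorbate colorimetry at 880 nm. Vi-sensitive activity = activity minus activity with vanadate; mean ± SD of three experiments.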
# [3] = tested on: HEK293; experiment: Effect on topotecan-induced cytotoxicity against HEK293 cells assessed as fold change in topotecan IC50 at 3 uM after 72 hrs by CCK8 assay relative to topotecan IC50; assay type: cell-based; conditions: human, hek293, 72 h
# Summary of the method: (§2)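 Reversal assay in parental pcDNA-HEK293 and transfected HEK293 lines (ABCB1 for colchicine, ABCC1 for etoposide, ABCG2 for mitoxantrone/topotecan). Substrate drug series was given with or without nontoxic modulator (0.5, 1.0, 2.0 or 3.0 μM) for 72 h, with a CCK-8 read-out. Fold-reversal is substrate IC50 without modulator divided by IC50 with modulator. Three independent experiments.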
# [4] = biological target: T1, Broad substrate specificity ATP-binding cassette transporter ABCG2; experiment: Reversal of human ABCG2-mediated multidrug resistance in HEK293/R482 cells assessed as fold-change in topotecan IC50 at 1 uM after 72 hrs by CCK8 relative to topotecan IC50; assay type: cell-based
# Summary of the method: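 Cells were seeded at 5000/well for 24 h, then given colchicine, etoposide, mitoxantrone or topotecan ± non-toxic modulator (0.5–3.0 μM) for 72 h, with DMSO up to 0.5%. IC50 came from fitted curves (mean ± SD, three experiments). Fold-reversal = IC50 without modulator ÷ IC50 with modulator.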
# [5] = tested on: HEK293; experiment: Effect on etoposide-induced cytotoxicity against HEK293 cells assessed as fold change in etoposide IC50 at 3 uM after 72 hrs by CCK8 assay relative to etoposide IC50; assay type: cell-based; conditions: human, hek293, 72 h; summary of the method: as §2
# [6] = tested on: S1; experiment: Effect on topotecan-induced cytotoxicity against human S1 cells assessed as fold change in topotecan IC50 at 1 uM after 72 hrs by MTT assay relative to topotecan IC50; assay type: functional
# Summary of the method: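 Parental S1 colon and H460 lung cancer cells were exposed for 72 h to a mitoxantrone or topotecan concentration series, with or without modulator at 0.5–3.0 μM, and read by MTT. Fold-reversal is IC50 without modulator divided by IC50 with modulator, taken from dose-response curves of three independent experiments.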
# [7] = biological target: T1, Broad substrate specificity ATP-binding cassette transporter ABCG2; experiment: Reversal of ABCG2 (unknown origin)-mediated multidrug resistance in human S1-M1-80 cells assessed as fold-change in topotecan IC50 at 1 uM after 72 hrs by MTT assay relative to topotecan IC50; assay type: cell-based; conditions: s1-m1-80, 72 h
# Summary of the method: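 MTT readout in S1-M1-80 colon cancer cells (mitoxantrone-selected, held in 80 μM mitoxantrone, then drug-free 7 days before assay). Cells were seeded at 5000/well for 24 h, then given increasing mitoxantrone or topotecan with DMSO or non-toxic modulator for 72 h at 37 °C. IC50 came from fitted dose-response curves (at least three independent experiments). Fold-reversal = IC50 without modulator ÷ IC50 with modulator.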
# [8] = tested on: NCI-H460; experiment: Cytotoxicity against human H460 cells after 72 hrs by MTT assay; assay type: functional, cell-based; conditions: NCI-H460, 72 h; summary of the method: as §1
# [9] = biological target: T1, Broad substrate specificity ATP-binding cassette transporter ABCG2; experiment: Reversal of ABCG2 (unknown origin)-mediated multidrug resistance in human H460-MX20 cells assessed as fold change in mitoxantrone IC50 at 3 uM after 72 hrs by MTT assay relative to mitoxantrone IC50; assay type: cell-based
# Summary of the method: (§3)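 Cells held drug-free 7 days, seeded at 5000 per well for 24 h, then exposed 72 h to mitoxantrone or topotecan dilutions with DMSO (≤0.5%), LCA 0.5–3.0 μM, or Ko143 1.0 μM. Viability was read by MTT. IC50 came from fitted dose-response curves of three independent experiments. Fold-reversal = IC50 without modulator divided by IC50 with modulator.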
# [10] = tested on: LS180; experiment: Upregulation of ABCG2 mRNA expression in human LS180 cells at 1 uM by […] relative to control; assay type: functional
# [11] = biological target: T1, Broad substrate specificity ATP-binding cassette transporter ABCG2; experiment: Reversal of ABCG2 (unknown origin)-mediated multidrug resistance in human H460-MX20 cells assessed as fold change in mitoxantrone IC50 at 1 uM after 72 hrs by MTT assay relative to mitoxantrone IC50; assay type: cell-based; summary of the method: as §3
# [12] = tested on: S1; experiment: Induction of apoptosis in human S1 cells assessed as early apoptotic cells at 10 uM incubated for 48 hrs in presence of topotecan by annexin V/propidium iodide staining based flow cytometry (reference value: 2%); assay type: functional
# Summary of the method: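 S1 cells were exposed for 48 h to DMSO, 10 μM compound, 5 μM topotecan, or 5 μM topotecan plus 10 μM compound. They were then stained with 1.25 μg/mL annexin V–FITC and 0.1 mg/mL PI for 15 min at room temperature. 10000 cells per sample were analysed by flow cytometry; three independent experiments.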
compound,measurement,setting,value
C=CC(C)(C)c1cc(/C=C/C(=O)c2ccc(O)cc2)c(OC)cc1O [LICOAGROCHACONE A],IC50,[1],10 to 50 µM
same,EC50,[2],14 µM
same,Activity,"[2]; human, 20 min",Dose-dependent effect
same,fold change (FC),[3],1
same,fold change (FC),[4],3.9
same,fold change (FC),[5],0.8
same,fold change (FC),[6],0.8
same,fold change (FC),[7],16.6
same,IC50,[8],10 to 50 µM
same,fold change (FC),[9],16.6
same,fold change (FC),[10],2 - 6
same,fold change (FC),[11],13.4
same,Activity,[12],30.3%

# — ChEMBL document CHEMBL4627381, “Licochalcone A Selectively Resensitizes ABCG2-Overexpressing Multidrug-Resistant Cancer Cells to Chemotherapeutic Drugs” (J Nat Prod, 2020)
